Measurements taken from paper PMC6718200 (Bioorganic & medicinal chemistry, 2018).

Key:
HT29 [1] = experiment: Hoechst 33342 staining; assay type: cell-based, human; settings: HT29, 0, 25, 50, 75 μM, 48 h
Outline: (§1)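 Chromatin-condensation assay. HT29 (McCoy's 5a) and SW620 (high-glucose DMEM), each with 10% FBS, were seeded into 24-well plates. They were treated with the test compound at 0, 25, 50 or 75 μM for 48 h, then fixed in 4% paraformaldehyde for 20 min and washed with PBS. Cells were stained with Hoechst 33342 for 15 min at 37 °C. Condensed-chromatin apoptotic cells were scored by fluorescence microscopy.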

HT29 [2] = experiment: Western blotting analysis; assay type: cell-based, human; settings: HT29, 0, 25, 50, 75 μM, 48 h
Outline: (§2)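 Cells were treated with test compound at 0, 25, 50 and 75 μM for 48 h and lysed in RIPA with protease and phosphatase inhibitors; protein was quantified by BCA. 50 µg lysate was run on 8–15% SDS-PAGE and transferred to PVDF. Blocking was 5% BSA/TBST for 2 h at RT; primary antibodies overnight at 4 °C; HRP secondary 1:10000 for 1 h. Detection by ECL, with tubulin as loading control and densitometry. Three independent experiments; mean ± SD.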

SW620 [3] = experiment: Apoptosis assessment, PI/annexin V-FITC flow cytometry; assay type: cell-based, human; settings: SW620, 0, 25, 50, 75 μM, 48 h
Outline: (§3)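 Cells were grown in 10% FBS medium at 37 °C and 5% CO2: HT29 in McCoy's 5a, SW620 in high-glucose DMEM. They were treated with the test compound at 0, 25, 50 or 75 μM for 48 h. Attached and floating cells were pooled, washed twice in cold PBS and stained with annexin V-FITC/PI for 15 min at room temperature. The apoptotic fraction was read by flow cytometry. Three independent experiments, mean ± SD, two-tailed t-test.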

SW620 [4] = experiment: Cell cycle analysis by flow cytometry; assay type: cell-based, human; settings: SW620, 0, 25, 50, 75 μM, 48 h
Outline: (§4)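 Cells were cultured in 10% FBS at 37 °C and 5% CO2 (HT29 in McCoy's 5a, SW620 in high-glucose DMEM). At 80% confluence they were seeded into 6-well plates and exposed to the test compound at 0, 25, 50 or 75 μM for 48 h. Cells were washed in cold PBS and fixed in 70% ethanol at 4 °C for 24 h. They were stained with PI plus RNase A for 30 min at 37 °C in the dark, then analysed by flow cytometry. Three independent experiments.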

FHC cell lines = experiment: MTT assay, growth inhibition in immortalized colorectal cells; assay type: cell-based; settings: Homo sapiens, read-out: GI50 FHC
Outline: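 MTT format: 3 × 10³ cells per well, 24 h pre-incubation, then test compound at 0–200 μM (final, from DMSO stocks) for 12, 24, 48 or 72 h. MTT at 0.5 mg/mL final for 4 h; formazan dissolved in DMSO; A570. GI50 was fitted from growth-inhibition curves, three independent experiments in sextuplicate.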

SW620 [5] = experiment: Colony formation assay; assay type: cell-based, human; settings: SW620, exposure for two weeks
SW620 [6] = experiment: Hoechst 33342 staining; assay type: cell-based, human; settings: SW620, 0, 25, 50, 75 μM, 48 h
Outline: as §1

HT29 [7] = experiment: BrdU assay; assay type: cell-based, human; settings: HT29, 0, 25, 50, 75 μM, 48 h
Outline: (§5)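 Cells at 80% confluence were seeded at 20,000 per well and exposed to test compound at 0, 25, 50 and 75 μM for 48 h. They were pulsed with 10 μM BrdU for 2 h, fixed in paraformaldehyde, treated with 2 M HCl for 30 min, and blocked with 10% goat serum for 30 min at 37 °C. Staining used rat anti-BrdU (1:2000, overnight, 4 °C), then […] (1:2000, 120 min, RT), then DAPI at 300 nM. The % BrdU-positive cells was scored by fluorescence microscopy. Three independent experiments; mean ± SD.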

SW620 [8] = experiment: BrdU assay; assay type: cell-based, human; settings: SW620, 0, 25, 50, 75 μM, 48 h
Outline: as §5

97-kinase panel = 97-kinase panel screen; assay type: binding; settings: read-out: Kd, all tested kinases
SW620 [9] = experiment: Western blotting analysis; assay type: cell-based, human; settings: SW620, 0, 25, 50, 75 μM, 48 h
Outline: as §2

HT29 [10] = experiment: Colony formation assay; assay type: cell-based, human; settings: HT29, exposure for two weeks
HT29 [11] = experiment: Cell cycle analysis by flow cytometry; assay type: cell-based, human; settings: HT29, 0, 25, 50, 75 μM, 48 h
Outline: as §4

HT29 [12] = experiment: Apoptosis assessment, PI/annexin V-FITC flow cytometry; assay type: cell-based, human; settings: HT29, 0, 25, 50, 75 μM, 48 h
Outline: as §3

CC(C)CN(C(=O)c1cccnc1)c1c2ccccc2c(=O)n2c1[nH]c1ccccc12 [Compound 7g]
number of apoptosis bodies (HT29 [1]): increased in a concentration-dependent manner
BCL-2 protein level (HT29 [2]): decreased
CDK1 level (HT29 [2]): decreased
MCL-1 protein level (HT29 [2]): decreased
PARP activation (HT29 [2]): significantly increased
PTEN level (HT29 [2]): increase in a concentration-dependent manner
cyclin B1 level (HT29 [2]): decreased
p21 level (HT29 [2]): increased
p53 level (HT29 [2]): increased
p-4E-BP1 level (HT29 [2]): decreased
p-AKT level (HT29 [2]): decreased
p-mTOR level (HT29 [2]): decreased
total expression levels of AKT, mTOR and 4E-BP1 (HT29 [2]): hadn’t effect
percentage of cells undergoing apoptosis (SW620 [3]): increased in a concentration-dependent manner
average G2/M proportion (SW620 [4]): increased in a concentration-dependent manner
GI50 (FHC cell lines): > 200 µM
colony size and numbers (SW620 [5]): dramatically reduced
number of apoptosis bodies (SW620 [6]): increased in a concentration-dependent manner
proliferation (BrdU immunofluorescence) (HT29 [7]): inhibited the proliferation
proliferation (BrdU immunofluorescence) (SW620 [8]): inhibited the proliferation
Kd (97-kinase panel): > 5 µM
BCL-2 protein level (SW620 [9]): decreased
CDK1 level (SW620 [9]): decreased
MCL-1 protein level (SW620 [9]): decreased
PARP activation (SW620 [9]): significantly increased
PTEN level (SW620 [9]): increase in a concentration-dependent manner
cyclin B1 level (SW620 [9]): decreased
p21 level (SW620 [9]): increased
p53 level (SW620 [9]): increased
p-4E-BP1 level (SW620 [9]): decreased
p-AKT level (SW620 [9]): decreased
p-mTOR level (SW620 [9]): decreased
total expression levels of AKT, mTOR and 4E-BP1 (SW620 [9]): hadn’t effect
colony size and numbers (HT29 [10]): dramatically reduced
average G2/M proportion (HT29 [11]): increased in a concentration-dependent manner
percentage of cells undergoing apoptosis (HT29 [12]): increased in a concentration-dependent manner
